{
  "source": "ChEMBL document CHEMBL4622853",
  "about": "“Design and synthesis of novel pyrrolo[2,3-b]pyridine derivatives targeting V600EBRAF” (Bioorg Med Chem, 2020)",
  "key": {"HCT-116": {"test_system": "HCT-116", "assay": "Cytotoxicity against human HCT116 cells assessed as reduction in cell viability after 48 hrs by SRB assay", "format": "functional, cell-based", "settings": "HCT-116, 48 h", "method_in_brief": "(§1)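 Cell lines from the NCI sixty human cancer cell line panel. IC50 taken as the concentration that reduces cellular growth to 50% of untreated cells.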"}, "DU-145": {"test_system": "DU-145", "assay": "Cytotoxicity against human DU145 cells assessed as reduction in cell viability after 48 hrs by SRB assay", "format": "functional, cell-based", "settings": "DU-145, 48 h", "method_in_brief": "as §1"}, "CAKI-1 [1]": {"test_system": "CAKI-1", "assay": "Cytotoxicity against human Caki1 cells assessed as reduction in cell viability at 10 uM after 48 hrs by SRB assay relative to control", "format": "functional", "settings": "CAKI-1, 48 h"}, "MDA-MB-231": {"test_system": "MDA-MB-231", "assay": "Cytotoxicity against human MDA-MB-231 cells assessed as reduction in cell viability after 48 hrs by SRB assay", "format": "functional, cell-based", "settings": "MDA-MB-231, 48 h", "method_in_brief": "as §1"}, "ACHN [2]": {"test_system": "ACHN", "assay": "Cytotoxicity against human ACHN cells assessed as reduction in cell viability after 48 hrs by SRB assay", "format": "functional, cell-based", "method_in_brief": "as §1"}, "[3]": {"biological_target": "Serine/threonine-protein kinase B-raf (Homo sapiens, UniProt P15056, V600E)", "sequence (P15056 2-766 V600E limits assumed)": "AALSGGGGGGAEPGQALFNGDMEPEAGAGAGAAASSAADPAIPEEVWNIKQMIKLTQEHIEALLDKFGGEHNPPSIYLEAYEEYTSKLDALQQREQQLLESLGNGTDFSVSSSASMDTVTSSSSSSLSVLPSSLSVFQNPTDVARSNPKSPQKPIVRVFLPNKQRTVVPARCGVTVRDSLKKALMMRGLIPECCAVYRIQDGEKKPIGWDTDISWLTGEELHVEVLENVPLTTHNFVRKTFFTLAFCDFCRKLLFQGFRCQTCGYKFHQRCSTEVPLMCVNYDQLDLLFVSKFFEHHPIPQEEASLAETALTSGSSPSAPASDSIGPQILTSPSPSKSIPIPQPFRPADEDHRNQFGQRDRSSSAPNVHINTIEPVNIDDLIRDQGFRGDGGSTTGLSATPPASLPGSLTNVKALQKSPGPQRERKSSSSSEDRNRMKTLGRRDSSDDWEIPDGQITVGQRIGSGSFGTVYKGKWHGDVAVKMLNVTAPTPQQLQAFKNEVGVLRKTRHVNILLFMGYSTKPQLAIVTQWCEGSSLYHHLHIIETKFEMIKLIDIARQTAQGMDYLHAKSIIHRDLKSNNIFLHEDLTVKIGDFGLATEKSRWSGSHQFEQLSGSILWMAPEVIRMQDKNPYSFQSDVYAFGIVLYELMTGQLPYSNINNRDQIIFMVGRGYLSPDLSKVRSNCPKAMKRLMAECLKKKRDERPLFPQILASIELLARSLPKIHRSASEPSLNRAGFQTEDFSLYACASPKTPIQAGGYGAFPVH", "assay": "Inhibition of human BRAF V600E mutant by ELISA"}, "[4]": {"biological_target": "Serine/threonine-protein kinase B-raf (Homo sapiens, UniProt P15056)", "sequence (P15056 whole entry)": "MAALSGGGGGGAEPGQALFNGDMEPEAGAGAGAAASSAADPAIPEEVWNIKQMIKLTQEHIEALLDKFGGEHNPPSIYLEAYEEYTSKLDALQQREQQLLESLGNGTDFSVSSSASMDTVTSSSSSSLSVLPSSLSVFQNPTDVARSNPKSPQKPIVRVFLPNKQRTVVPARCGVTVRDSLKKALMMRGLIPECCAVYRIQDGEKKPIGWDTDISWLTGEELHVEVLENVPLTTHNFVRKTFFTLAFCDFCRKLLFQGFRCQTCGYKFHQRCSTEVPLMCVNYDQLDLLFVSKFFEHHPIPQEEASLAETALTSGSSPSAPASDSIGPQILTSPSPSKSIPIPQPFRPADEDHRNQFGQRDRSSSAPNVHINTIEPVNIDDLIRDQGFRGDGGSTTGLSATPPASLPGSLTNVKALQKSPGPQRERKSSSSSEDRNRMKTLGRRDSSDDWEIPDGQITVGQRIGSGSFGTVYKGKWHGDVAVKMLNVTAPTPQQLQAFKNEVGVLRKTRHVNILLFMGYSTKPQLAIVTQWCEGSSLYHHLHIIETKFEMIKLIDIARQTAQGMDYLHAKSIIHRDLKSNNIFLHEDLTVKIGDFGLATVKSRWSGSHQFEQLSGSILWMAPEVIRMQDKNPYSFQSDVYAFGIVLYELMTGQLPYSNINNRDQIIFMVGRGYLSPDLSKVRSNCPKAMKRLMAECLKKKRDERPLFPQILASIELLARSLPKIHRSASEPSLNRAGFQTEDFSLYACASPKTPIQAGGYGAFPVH", "assay": "Inhibition of human wild type BRAF at 10 uM by ELISA", "method_in_brief": "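Wild-type BRAF kinase inhibition run in the same manner as the V600E-B-RAF ELISA, reported as percent inhibition at 10 µM.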"}, "SK-OV-3 [5]": {"test_system": "SK-OV-3", "assay": "Cytotoxicity against human SKOV3 cells assessed as reduction in cell viability after 48 hrs by SRB assay", "format": "functional, cell-based", "settings": "SK-OV-3, 48 h", "method_in_brief": "as §1"}, "SK-MEL-2 [6]": {"test_system": "SK-MEL-2", "assay": "Cytotoxicity against human SK-MEL-2 cells assessed as reduction in cell viability at 10 uM after 48 hrs by SRB assay relative to control", "format": "functional", "settings": "SK-MEL-2, 48 h"}, "M14 [7]": {"test_system": "M14", "assay": "Cytotoxicity against human M14 cells assessed as reduction in cell viability after 48 hrs by SRB assay", "format": "functional, cell-based", "settings": "M14, 48 h", "method_in_brief": "as §1"}, "[8]": {"test_system": "Serine/threonine-protein kinase B-raf (Homo sapiens), P15056 [V600E]", "sequence (P15056 whole entry V600E)": "as the sequence (P15056 whole entry) above, with V600E counted along it", "assay": "Inhibition of human BRAF V600E mutant at 10 uM by ELISA"}, "SK-OV-3 [9]": {"test_system": "SK-OV-3", "assay": "Cytotoxicity against human SKOV3 cells assessed as reduction in cell viability at 10 uM after 48 hrs by SRB assay relative to control", "format": "functional", "settings": "SK-OV-3, 48 h"}, "CAKI-1 [10]": {"test_system": "CAKI-1", "assay": "Cytotoxicity against human Caki1 cells assessed as reduction in cell viability after 48 hrs by SRB assay", "format": "functional, cell-based", "settings": "CAKI-1, 48 h", "method_in_brief": "as §1"}, "K562 [11]": {"test_system": "K562", "assay": "Cytotoxicity against human K562 cells assessed as reduction in cell viability after 48 hrs by SRB assay", "format": "functional, cell-based", "settings": "K562, 48 h", "method_in_brief": "as §1"}, "A498": {"test_system": "A498", "assay": "Cytotoxicity against human A498 cells assessed as reduction in cell viability after 48 hrs by SRB assay", "format": "functional, cell-based", "settings": "A498, 48 h", "method_in_brief": "as §1"}, "LOX IMVI": {"test_system": "LOX IMVI", "assay": "Cytotoxicity against human LOXIMVI cells assessed as reduction in cell viability after 48 hrs by SRB assay", "format": "functional, cell-based", "method_in_brief": "as §1"}, "IGROV-1 [12]": {"test_system": "IGROV-1", "assay": "Cytotoxicity against human IGROV1 cells assessed as reduction in cell viability after 48 hrs by SRB assay", "format": "functional, cell-based", "settings": "IGROV-1, 48 h", "method_in_brief": "as §1"}, "K562 [13]": {"test_system": "K562", "assay": "Cytotoxicity against human K562 cells assessed as reduction in cell viability at 10 uM after 48 hrs by SRB assay relative to control", "format": "functional", "settings": "K562, 48 h"}, "IGROV-1 [14]": {"test_system": "IGROV-1", "assay": "Cytotoxicity against human IGROV1 cells assessed as reduction in cell viability at 10 uM after 48 hrs by SRB assay relative to control", "format": "functional", "settings": "IGROV-1, 48 h"}, "NCI-H522": {"test_system": "NCI-H522", "assay": "Cytotoxicity against human NCI-H522 cells assessed as reduction in cell viability after 48 hrs by SRB assay", "format": "functional, cell-based", "settings": "NCI-H522, 48 h", "method_in_brief": "as §1"}, "Hs-578T": {"test_system": "Hs-578T", "assay": "Cytotoxicity against human Hs 578T cells assessed as reduction in cell viability after 48 hrs by SRB assay", "format": "functional, cell-based", "method_in_brief": "as §1"}, "M14 [15]": {"test_system": "M14", "assay": "Cytotoxicity against human M14 cells assessed as reduction in cell viability at 10 uM after 48 hrs by SRB assay relative to control", "format": "functional", "settings": "M14, 48 h"}, "Malme-3M": {"test_system": "Malme-3M", "assay": "Cytotoxicity against human MALME-3M cells assessed as reduction in cell viability after 48 hrs by SRB assay", "format": "functional, cell-based", "method_in_brief": "as §1"}, "SK-MEL-2 [16]": {"test_system": "SK-MEL-2", "assay": "Cytotoxicity against human SK-MEL-2 cells assessed as reduction in cell viability after 48 hrs by SRB assay", "format": "functional, cell-based", "settings": "SK-MEL-2, 48 h", "method_in_brief": "as §1"}, "NCI-H460": {"test_system": "NCI-H460", "assay": "Cytotoxicity against human NCI-H460 cells assessed as reduction in cell viability after 48 hrs by SRB assay", "format": "functional, cell-based", "settings": "NCI-H460, 48 h", "method_in_brief": "as §1"}, "ACHN [17]": {"test_system": "ACHN", "assay": "Cytotoxicity against human ACHN cells assessed as reduction in cell viability at 10 uM after 48 hrs by SRB assay relative to control", "format": "functional"}, "HL-60(TB) [18]": {"test_system": "HL-60(TB)", "assay": "Cytotoxicity against human HL-60(TB) cells assessed as reduction in cell viability after 48 hrs by SRB assay", "format": "functional, cell-based", "settings": "HL-60, 48 h", "method_in_brief": "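Tested within the NCI sixty human cancer cell line panel. IC50 is the concentration that reduces cellular growth to 50% of untreated cells after treatment.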"}, "HL-60(TB) [19]": {"test_system": "HL-60(TB)", "assay": "Cytotoxicity against human HL-60(TB) cells assessed as reduction in cell viability at 10 uM after 48 hrs by SRB assay relative to control", "format": "functional", "settings": "HL-60, 48 h"}},
  "data": [
    {"molecule": "O=C(Nc1ccc(Br)cc1)Nc1ccc(F)c(C(=O)c2c[nH]c3ncc(Br)cc23)c1F", "values": [
      {"measurement": "IC50", "setting": "HCT-116", "result": 8.71, "unit": "µM"},
      {"measurement": "IC50", "setting": "DU-145", "result": 9.62, "unit": "µM"},
      {"measurement": "inhibition at 10 µM", "setting": "CAKI-1 [1]", "result": 90, "unit": "%"},
      {"measurement": "IC50", "setting": "MDA-MB-231", "result": 12.2, "unit": "µM"},
      {"measurement": "IC50", "setting": "ACHN [2]", "result": 7.62, "unit": "µM"},
      {"measurement": "IC50", "setting": "[3]", "result": 0.08, "unit": "µM"},
      {"measurement": "inhibition", "setting": "[4]", "result": 72.5, "unit": "%"},
      {"measurement": "IC50", "setting": "SK-OV-3 [5]", "result": 4.52, "unit": "µM"},
      {"measurement": "inhibition at 10 µM", "setting": "SK-MEL-2 [6]", "result": 85, "unit": "%"},
      {"measurement": "IC50", "setting": "M14 [7]", "result": 7.92, "unit": "µM"},
      {"measurement": "inhibition", "setting": "[8]", "result": 92.3, "unit": "%"},
      {"measurement": "inhibition at 10 µM", "setting": "SK-OV-3 [9]", "result": 87, "unit": "%"},
      {"measurement": "IC50", "setting": "CAKI-1 [10]", "result": 3.04, "unit": "µM"},
      {"measurement": "IC50", "setting": "K562 [11]", "result": 7.21, "unit": "µM"},
      {"measurement": "IC50", "setting": "A498", "result": 11.2, "unit": "µM"},
      {"measurement": "IC50", "setting": "LOX IMVI", "result": 26.5, "unit": "µM"},
      {"measurement": "IC50", "setting": "IGROV-1 [12]", "result": 5.06, "unit": "µM"},
      {"measurement": "inhibition at 10 µM", "setting": "K562 [13]", "result": 65, "unit": "%"},
      {"measurement": "inhibition at 10 µM", "setting": "IGROV-1 [14]", "result": 75, "unit": "%"},
      {"measurement": "IC50", "setting": "NCI-H522", "result": 9.01, "unit": "µM"},
      {"measurement": "IC50", "setting": "Hs-578T", "result": 9.36, "unit": "µM"},
      {"measurement": "inhibition at 10 µM", "setting": "M14 [15]", "result": 65, "unit": "%"},
      {"measurement": "IC50", "setting": "Malme-3M", "result": 9.26, "unit": "µM"},
      {"measurement": "IC50", "setting": "SK-MEL-2 [16]", "result": 6.02, "unit": "µM"},
      {"measurement": "IC50", "setting": "NCI-H460", "result": 10.5, "unit": "µM"},
      {"measurement": "inhibition at 10 µM", "setting": "ACHN [17]", "result": 70, "unit": "%"},
      {"measurement": "IC50", "setting": "HL-60(TB) [18]", "result": 10.9, "unit": "µM"}
    ]},
    {"molecule": "O=C(Nc1ccc(C(F)(F)F)cc1)Nc1ccc(F)c(C(=O)c2c[nH]c3ncccc23)c1F", "values": [
      {"measurement": "IC50", "setting": "HCT-116", "result": 15.5, "unit": "µM"},
      {"measurement": "IC50", "setting": "DU-145", "result": 27.6, "unit": "µM"},
      {"measurement": "IC50", "setting": "MDA-MB-231", "result": 9.72, "unit": "µM"},
      {"measurement": "IC50", "setting": "ACHN [2]", "result": 21.3, "unit": "µM"},
      {"measurement": "IC50", "setting": "[3]", "result": 0.114, "unit": "µM"},
      {"measurement": "inhibition", "setting": "[4]", "result": 79.3, "unit": "%"},
      {"measurement": "IC50", "setting": "SK-OV-3 [5]", "result": 18.8, "unit": "µM"},
      {"measurement": "inhibition at 10 µM", "setting": "HL-60(TB) [19]", "result": 67, "unit": "%"},
      {"measurement": "IC50", "setting": "M14 [7]", "result": 24.3, "unit": "µM"},
      {"measurement": "inhibition", "setting": "[8]", "result": 98.7, "unit": "%"},
      {"measurement": "IC50", "setting": "CAKI-1 [10]", "result": 14, "unit": "µM"},
      {"measurement": "IC50", "setting": "K562 [11]", "result": 25.3, "unit": "µM"},
      {"measurement": "IC50", "setting": "A498", "result": 32.3, "unit": "µM"},
      {"measurement": "IC50", "setting": "LOX IMVI", "result": 27, "unit": "µM"},
      {"measurement": "IC50", "setting": "IGROV-1 [12]", "result": 9.66, "unit": "µM"},
      {"measurement": "inhibition at 10 µM", "setting": "K562 [13]", "result": 83, "unit": "%"},
      {"measurement": "IC50", "setting": "NCI-H522", "result": 29.1, "unit": "µM"},
      {"measurement": "IC50", "setting": "Hs-578T", "result": 21.4, "unit": "µM"},
      {"measurement": "IC50", "setting": "Malme-3M", "result": 12.3, "unit": "µM"},
      {"measurement": "IC50", "setting": "SK-MEL-2 [16]", "result": 21.1, "unit": "µM"},
      {"measurement": "IC50", "setting": "NCI-H460", "result": 26.4, "unit": "µM"},
      {"measurement": "IC50", "setting": "HL-60(TB) [18]", "result": 8.12, "unit": "µM"}
    ]}
  ]
}
